Consider seven compounds from ChEMBL document CHEMBL1134562, “Fluorosulfonyl- and bis-(beta-chloroethyl)amino-phenylamino functionalized pyrazolo[4,3-e]1,2,4-triazolo[1,5-c]pyrimidine derivatives: irreversible antagonists at the human A3 adenosine receptor and molecular modeling studies” (J Med Chem, 2001).

For orientation: inhibition means the share of the control response that was lost under treatment. Lower therefore signals a response near the control.

The target of assay [1] is T1, Adenosine receptor A3 (Homo sapiens) (UniProt P0DMS8).
T1 sequence (whole entry): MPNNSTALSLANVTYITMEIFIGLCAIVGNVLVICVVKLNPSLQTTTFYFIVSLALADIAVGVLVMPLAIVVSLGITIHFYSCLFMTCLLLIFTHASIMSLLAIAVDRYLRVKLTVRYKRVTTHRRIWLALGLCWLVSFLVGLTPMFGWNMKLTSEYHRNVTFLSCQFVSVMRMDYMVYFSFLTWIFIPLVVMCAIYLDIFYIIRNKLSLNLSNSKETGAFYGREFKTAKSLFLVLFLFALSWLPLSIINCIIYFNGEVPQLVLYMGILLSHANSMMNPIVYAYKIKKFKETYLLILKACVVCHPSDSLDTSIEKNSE
As to the kind of experiment: Irreversible inhibition of […]-AB-MECA binding to human adenosine A3 receptor at 100 nM. In short, it runs like this:
(§1)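 Membranes from CHO cells stably expressing human A3 receptor, preincubated 1 h at room temperature with compound (DMSO ≤1%), then washed 9 times by centrifugation/resuspension in 50 mM Tris, 10 mM Mg2+, 1 mM EDTA pH 7.4 with 0.02% CHAPS; adenosine deaminase 3 units/mL throughout.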

In assay [2] the target is T1, Adenosine receptor A3 (Homo sapiens). The assay can be described thus: Irreversible inhibition of […]-AB-MECA binding to human adenosine A3 receptor at 10 nM. In short, it runs like this:
as §1

Assay [3] shares this target. As to the kind of experiment: Irreversible inhibition of […]-AB-MECA binding to human adenosine A3 receptor at 1 nM. The gist of the method:
as §1

For `CCCn1cc2c(nc(NC(=O)Nc3ccc(S(=O)(=O)F)cc3)n3nc(-c4ccco4)nc23)n1`, the inhibition stood at 79% in assay [1], 70% in assay [2] and 47% in assay [3].

Take `CCCn1cc2c(nc(NC(=O)Nc3ccc(N(CCCl)CCCl)cc3)n3nc(-c4ccco4)nc23)n1`: the inhibition worked out at 16% in assay [1], 11% in assay [2] and 7.8% in assay [3].

Turning to `CCCCn1cc2c(nc(NC(=O)Nc3ccc(S(=O)(=O)F)cc3)n3nc(-c4ccco4)nc23)n1`, the inhibition was found to be 73% in assay [1], 40% in assay [2] and 31% in assay [3].

For the compound `CCn1cc2c(nc(NC(=O)Nc3ccc(S(=O)(=O)F)cc3)n3nc(-c4ccco4)nc23)n1`, the inhibition in assay [1] is 65%; in assay [2], 30%; in assay [3], 4.1%.

As for `CCn1cc2c(nc(NC(=O)Nc3ccc(N(CCCl)CCCl)cc3)n3nc(-c4ccco4)nc23)n1`, the inhibition in assay [1] is 18%; in assay [2], 0%; in assay [3] it was 0%.

Regarding `Cn1cc2c(nc(NC(=O)Nc3ccc(N(CCCl)CCCl)cc3)n3nc(-c4ccco4)nc23)n1`, the inhibition in assay [1] is 22%; in assay [2], 11%; in assay [3], 0%.

With `CCCCn1cc2c(nc(NC(=O)Nc3ccc(N(CCCl)CCCl)cc3)n3nc(-c4ccco4)nc23)n1`, the inhibition in assay [1] is 9%; in assay [2] it was 7%; in assay [3] it was 0%.
